M5 PAM: CHRM5 positive allosteric modulation | P08912 | CHO-K1 hM5, Fluo-8 calcium, ACh EC20 PAM; 0% = ACh EC20, 100% = ACh EC100 | activation, % at 3 µM | actives 0.3% (n = 360,000);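 active = activation above the run cutoff, the mean activation of all test compounds plus 3 SD, cut at about 18% in these data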
Target sequence (P08912 whole entry, looked up): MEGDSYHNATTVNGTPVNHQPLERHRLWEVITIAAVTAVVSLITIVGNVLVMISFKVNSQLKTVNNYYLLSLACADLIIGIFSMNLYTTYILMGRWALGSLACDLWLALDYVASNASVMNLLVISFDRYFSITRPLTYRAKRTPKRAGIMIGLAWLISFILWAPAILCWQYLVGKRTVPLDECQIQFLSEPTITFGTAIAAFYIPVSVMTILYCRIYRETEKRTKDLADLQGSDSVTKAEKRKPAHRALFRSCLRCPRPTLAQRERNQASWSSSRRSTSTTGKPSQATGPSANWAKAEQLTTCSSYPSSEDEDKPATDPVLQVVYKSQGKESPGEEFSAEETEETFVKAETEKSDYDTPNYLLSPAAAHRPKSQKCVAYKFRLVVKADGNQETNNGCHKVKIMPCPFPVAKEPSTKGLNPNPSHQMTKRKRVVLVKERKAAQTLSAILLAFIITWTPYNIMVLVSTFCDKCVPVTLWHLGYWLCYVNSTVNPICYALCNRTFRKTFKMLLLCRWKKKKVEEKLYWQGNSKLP
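Measured by: Fluo-8 calcium fluorescence; material: human M5 receptor in CHO-K1 cells; schedule: Post-acetylcholine fluorescence recording 140 s; benchmarks: low control EC20 acetylcholine (0%), high control EC100 acetylcholine (100%); read-out: Max/basal fluorescence ratio as % of EC20–EC100 ACh window; compound: single dose, 3 µM nominal final test concentration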
M4 ag: CHRM4 agonism in calcium assay; actives 0.14% (n = 360,000); CHO-K1 hM4/Gqi5, Fluo-8 calcium fluorescence; vehicle 0%, full acetylcholine response 100%; P08173; AID 624127; activation, % at 3 µM;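 active = activation above the run mean over all test wells plus 3 SD, cut at about 32% in these data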;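 also: peak over basal fluorescence ratio per well then scaled between controls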
CHRM4 PAM: positive allosteric modulators of human muscarinic M4 receptor; CHO-K1 hM4/Gqi5, Fluo-8 calcium fluorescence, ACh EC20; 0% = ACh EC20, 100% = maximal ACh; activation, % at 3 µM; P08173; AID 624126; actives 0.4% (n = 360,000);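 active = activation above its plate's cutoff, the mean activation of sample wells plus 3 SD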
CHRM5 agonist: CHRM5 agonism in calcium assay. CHO-K1 hM5 cells, Fluo-8 calcium fluorescence; 0% DMSO wells, 100% maximal acetylcholine response. activation, % at 3 µM. actives 0.19% (n = 360,000). AID 624037;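 active = activation above the run's mean over test compounds plus 3 SD, cut at about 23% in these data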;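 also: signal is peak over basal fluorescence ratio across the kinetic read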
CHRM5 antagonist: CHRM5 antagonism in calcium assay. P08912. CHO-hM5 cells, Fluo-8 calcium fluorescence, ACh EC80. inhibition, % at 3 µM. actives 0.59% (n = 360,000). AID 624040;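 active = inhibition above a per-plate cutoff, the mean of that plate's test compounds plus 3 SD, cut at about 27% in these data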
M4 antag: CHRM4 antagonism in calcium assay. CHO-hM4 cells, ACh EC80, Fluo-8 calcium fluorescence. inhibition, % at 3 µM. actives 0.73% (n = 360,000);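 active = inhibition above its plate's cutoff, the mean inhibition of sample wells plus 3 SD, cut at about 27% in these data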
Hits are given with their value; . = inactive; + = active, no number. The list is not random: actives were taken first. Their share in the collection is about 1.8%.

SMILES	M5 PAM	M4 ag	CHRM4 PAM	CHRM5 agonist	CHRM5 antagonist	M4 antag
CCOC(=O)c1cnc2c(C)cccc2c1Nc1cccc(C(=O)O)c1	.	.	.	.	.	30
O=C(c1cccc(S(=O)(=O)N2CCOCC2)c1)N1CCN(C/C=C/c2ccccc2)CC1	.	.	.	.	39	.
O=C(COC(=O)c1cc(=O)[nH]c2ccccc12)Nc1nc(-c2ccccc2)cs1	.	.	.	.	.	.
CCOCCCNC(=O)C(NC(=O)Cc1cccs1)c1ccc(C)cc1 (stereo not given)	.	.	21.0	.	.	.
CCCOc1ccc(C(=O)N2CCCC2C(=O)O)cc1 (stereo not given)	.	.	19.5	.	.	.
Nc1nc(Nc2ccccc2F)nc(NCc2ccccc2)c1[N+](=O)[O-]	19.1	.	.	.	.	.
COc1ccc(/C=C/C(=O)OCC(=O)Nc2cc(C(N)=O)cc(C(N)=O)c2)cc1	18	.	.	.	.	.
CN(C)C(C)(C)C#CC(O)(c1ccccc1)c1ccccc1	.	.	.	.	83	53
COc1ccc(CCNC(=O)CN(CCc2ccccc2)S(C)(=O)=O)cc1	.	.	.	.	.	.
COc1ccc(-c2csc(N(CCCN(C)C)C(=O)c3ccc(F)cc3)n2)cc1	.	.	50	.	.	35
COc1ccc(-c2csc(N(CCCN(C)C)C(=O)c3ccccc3C)n2)cc1	.	.	.	.	.	.
CC(NC(=O)Cn1c(=O)[nH]c2ccsc2c1=O)C12CC3CC(CC(C3)C1)C2 (stereo not given)	.	.	19.2	.	.	.
Cc1nc2c(C)cccn2c1/C(O)=C1\C(=O)C(=O)N(CCN(C)C)C1c1ccco1 (stereo not given)	21	.	.	.	.	.
CSc1nncc(-c2ccc(F)c(F)c2)n1	.	.	.	.	.	.
Cc1cc(C(=O)CN2C(=O)NC(C)(c3ccccc3)C2=O)c(C)n1CC1CCCO1 (stereo not given)	.	.	.	.	.	27
CC(C(=O)NC1CCCCC1)N1CCN(S(=O)(=O)c2cccs2)CC1 (stereo not given)	.	.	.	.	.	.
CCOC(=O)c1ccc2c(c1)n(CC)c(/C=C/N(C)c1ccccc1)[n+]2CC	.	.	.	.	.	.
c1ccc2c(c1)Cn1nnnc1-2	18	.	.	.	.	.
COc1ccccc1N1CCN(S(=O)(=O)CCNC(=O)C(C)Oc2ccccc2)CC1 (stereo not given)	.	.	.	.	.	.
CCOC(=O)c1sc(NC(=O)Nc2ccccc2Cl)cc1C	.	.	.	.	.	.
c1ccc(CNc2ncnc3c2cnn3Cc2ccccc2)cc1	.	.	.	27.7	.	.
O=C(NC1CC1)c1nc(Cn2ccc([N+](=O)[O-])n2)no1	.	.	.	.	.	.
CC(=O)Oc1ccc2c(c1)Oc1cc(OC(C)=O)ccc1C21OC(=O)c2ccccc21	.	865.5	.	+	101.9	101.5
Cc1ccc(CN2CCNC(=O)C2CC(=O)NCC(F)(F)F)o1 (stereo not given)	.	.	.	.	27.3	.
COc1ccc(N(CC(=O)NC2CCCC2)C(=O)c2ccc(C)s2)cc1OC	.	.	.	.	.	.
SMILES	M5 PAM	M4 ag	CHRM4 PAM	CHRM5 agonist	CHRM5 antagonist	M4 antag
COc1cccc(NC(=O)CN(C)C(=O)Cn2cnc3ccccc3c2=O)c1	.	.	.	.	99.6	.
CCOC(=O)Cc1[nH]nc2c1C(c1ccsc1)C(C#N)=C(N)O2 (stereo not given)	.	.	.	.	.	.
O=S(=O)(Nc1nc(SCc2ccc(Cl)cc2)n[nH]1)c1ccc(F)cc1	22	.	.	.	.	.
Cc1ccc(C)n1-c1ccc(C(=O)NN)cc1	21	.	.	.	.	.
CC(=NNC(=O)C(C)SC(C)C(=O)NN=C(C)c1cccnc1)c1cccnc1 (stereo not given)	.	.	.	.	.	.
CC(=O)Nc1cc(-c2cccc(C(=O)N(C)C)c2)cn2c(-c3cccc(C(F)(F)F)c3)cnc12	.	.	.	.	.	.
O=C(NCC1CCN(Cc2ccc(F)cc2)CC1)C1CCCN(c2ncnc3c2nc2n3CCCCC2)C1 (stereo not given)	.	.	.	.	.	36.3
O=c1/c(=C/c2ccccc2)sc2nnc(-c3cccs3)n12	19	.	.	.	.	.
COc1ccc(-c2cc3c(=O)n(CC(=O)Nc4cccc(Cl)c4)nc(C)n3n2)cc1	.	.	.	.	.	.
O=C1C(Cl)=C(Nc2ccc3cn[nH]c3c2)C(=O)c2ccccc21	.	.	.	.	28	39
CS(=O)(=O)n1c2ccccc2c(=O)n1-c1ccccc1CCl	.	.	.	.	.	.
COc1ccc(C(=O)C2CCCN(C(=O)Cn3nc(C)cc3C)C2)cc1F (stereo not given)	.	.	.	.	.	28.9
Clc1cccc(Cl)c1C[n+]1ccc2ccccc2c1	.	.	.	.	.	.
COc1ccc(C(=O)/C=C/C(=O)N(CC(=O)NC2CCCCC2)Cc2cccs2)c(O)c1	.	.	.	.	.	34
COc1ccc(C(=O)COC(=O)c2cc(=O)[nH]c3ccccc23)c(OC)c1	.	.	.	.	.	.
Cn1cc(Cc2ccc(C(=O)N3CCN(Cc4ccccc4)CC3)cn2)c2ccccc21	.	.	.	.	.	.
O=C(COC(=O)COc1ccccc1)Nc1ccc(Br)cc1Br	.	.	.	.	.	.
O=C(C1=C(O)C(=O)N(CCN2CCOCC2)C1c1cccc(F)c1)c1cc2ccccc2o1 (stereo not given)	.	.	.	.	.	.
Cc1ccc(NC(=S)NCCSc2ccc(Cl)cc2)cc1	.	.	.	.	.	36
CC(=O)N1CCN(S(=O)(=O)c2cccc(C(=O)NC3CCCC(C)C3C)c2)CC1 (stereo not given)	.	.	.	.	.	.
O=C(NCc1ccc(F)cc1)c1cccc2c1C(=O)c1ccc(N3CCC(Cc4ccccc4)CC3)cc1S2(=O)=O	.	.	.	.	.	.
COc1cccc(-c2c(C(=O)N/N=C/c3cccs3)nnn2-c2nonc2N)c1	.	.	.	31	.	.
Cc1ccccc1Cc1c(C)nc2nc(SCC(=O)NCCCN3CCCCC3)nn2c1C	.	.	.	.	.	.
O=C(O)Cc1ccc2ccc3ccccc3c2c1	19	.	.	.	.	.
Cc1ccc(NC(=O)CSCC(=O)N2c3ccccc3CCc3ccccc32)cc1	.	.	.	.	.	.
COC(=O)C1Cc2ccccc2CN1S(=O)(=O)c1ccc(F)cc1 (stereo not given)	.	.	.	.	.	.
